# From ChEMBL document CHEMBL1153444, “Discovery of dual inhibitors targeting both HIV-1 capsid and human cyclophilin A to inhibit the assembly and uncoating of the viral capsid” (Bioorg Med Chem, 2009)
# Legend:
# [1] = system: Simian immunodeficiency virus; assay: Antiviral activity against SIV in human CEM cells assessed as inhibition of virus-induced cytopathogenicity at 10 uM; format: functional, CCRF-CEM; parameters: scale not given: the % may be the effect or the level left
# [2] = system: Simian immunodeficiency virus; assay: Antiviral activity against SIV in human CEM cells assessed as inhibition of virus-induced cytopathogenicity; format: functional, organism-based, CCRF-CEM; conditions: ccrf-cem
# In short: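 SIV syncytium assay in CEM174 cells (2 × 10⁵ cells/ml) infected with 100 TCID₅₀ SIV per well alongside serial compound dilutions. Cultures were kept 5 days at 37 °C in humidified 5% CO₂, then giant-cell formation was scored microscopically. EC₅₀ is the concentration protecting cells from SIV cytopathogenicity by 50%.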
smiles,measurement,setting,value
C/C=C/C[C@@H](C)[C@@H](O)[C@H]1C(=O)N[C@@H](CC)C(=O)N(C)CC(=O)N(C)[C@@H](CC(C)C)C(=O)N[C@@H](C(C)C)C(=O)N(C)[C@@H](CC(C)C)C(=O)N[C@@H](C)C(=O)N[C@H](C)C(=O)N(C)[C@@H](CC(C)C)C(=O)N(C)[C@@H](CC(C)C)C(=O)N(C)[C@@H](C(C)C)C(=O)N1C [CYCLOSPORINE],Activity,[1],<10%
same,EC50,[2],Not Active
